Test results taken from ChEMBL document CHEMBL4321800, “Synthesis, Identification, and Structure-Activity Relationship Analysis of GATA4 and NKX2-5 Protein-Protein Interaction Modulators” (J Med Chem, 2019).

Columns and labels:
Assay type in all cases: cell-based
[1] = target: T1, GATA4/NKX2-5 (Mus musculus) (UniProt Q08369+P42582); assay: Enhancement of mouse GATA4/mouse NKX2-5 protein-protein interaction expressed in Chlorocebus aethiops COS1 cells harboring 3xHA reporter gene assessed as transcriptional synergy at 10 uM after 24 hrs by luciferase reporter gene assay relative to control
How it was run: (§1)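 COS-1 cells seeded 14 000/well, grown overnight, then transfected for 6 h in serum- and antibiotic-free medium with pGL3-3xHA reporter (three NKX2-5 sites, 100 ng/well) plus pMT2-GATA4 and pMT2-NKX2-5 (total 50 ng/well), Fugene 6 at 1:3 DNA/reagent. Compound or 0.1% DMSO vehicle for 24 h, then luminescence read. Triplicates, Grubbs outliers removed, expressed as % of control.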

[2] = target: Transcription factor GATA-4 (Mus musculus) (UniProt Q08369); assay: Inhibition of mouse GATA4 expressed in Chlorocebus aethiops COS1 cells harboring NP-112 reporter gene assessed as BNP promoter-driven transcriptional activity at 10 uM after 24 hrs by luciferase reporter gene assay relative to control; set-up: scale not given: the % may be the effect or the level left
Sequence of Transcription factor GATA-4 (Mus musculus) (Q08369 whole entry): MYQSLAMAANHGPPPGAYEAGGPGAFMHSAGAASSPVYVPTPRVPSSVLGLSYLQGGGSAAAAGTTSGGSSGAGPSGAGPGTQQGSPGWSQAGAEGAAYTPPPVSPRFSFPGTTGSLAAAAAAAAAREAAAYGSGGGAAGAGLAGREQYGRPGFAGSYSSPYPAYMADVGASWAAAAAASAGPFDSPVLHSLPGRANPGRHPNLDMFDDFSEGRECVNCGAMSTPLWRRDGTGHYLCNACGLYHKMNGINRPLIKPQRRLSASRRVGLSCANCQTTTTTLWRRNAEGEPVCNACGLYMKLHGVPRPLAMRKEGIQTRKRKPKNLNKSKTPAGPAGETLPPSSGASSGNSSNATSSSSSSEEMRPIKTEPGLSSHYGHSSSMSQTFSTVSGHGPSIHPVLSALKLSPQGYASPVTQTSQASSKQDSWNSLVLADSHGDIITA
How it was run: (§2)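 GATA reporter assay: COS-1 cells (14 000/well, overnight) transfected 6 h serum/antibiotic-free with NP-112 reporter (tandem GATA sites plus rat BNP minimal promoter, 100 ng/well) and pMT2-GATA4 (25 ng/well), Fugene 6 1:3. Treated 24 h with compound or 0.1% DMSO. Luminescence read; triplicates, Grubbs outliers removed, % of control.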

[3] = target: T1, GATA4/NKX2-5 (Mus musculus); assay: Inhibition of mouse GATA4/mouse NKX2-5 protein-protein interaction expressed in Chlorocebus aethiops COS1 cells harboring 3xHA reporter gene assessed as transcriptional synergy at 10 uM after 24 hrs by luciferase reporter gene assay relative to control; set-up: scale not given: the % may be the effect or the level left; how it was run: as §1
[4] = target: Homeobox protein Nkx-2.5 (Mus musculus) (UniProt P42582); assay: Inhibition of mouse NKX2-5 expressed in Chlorocebus aethiops COS1 cells harboring 3xHA reporter gene assessed as protein-induced transcriptional activity at 10 uM after 24 hrs by luciferase reporter gene assay relative to control; set-up: scale not given: the % may be the effect or the level left
Sequence of Homeobox protein Nkx-2.5 (Mus musculus) (P42582 whole entry): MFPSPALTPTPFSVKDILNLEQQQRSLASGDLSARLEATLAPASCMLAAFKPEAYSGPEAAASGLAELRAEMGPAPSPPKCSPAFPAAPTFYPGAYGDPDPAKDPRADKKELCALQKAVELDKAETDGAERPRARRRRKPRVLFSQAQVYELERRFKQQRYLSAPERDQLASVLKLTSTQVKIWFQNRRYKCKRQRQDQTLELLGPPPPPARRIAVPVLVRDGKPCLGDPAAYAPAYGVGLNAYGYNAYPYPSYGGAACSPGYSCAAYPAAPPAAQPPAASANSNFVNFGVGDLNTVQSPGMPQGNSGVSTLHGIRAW
How it was run: (§3)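 COS-1 cells seeded 14 000/well and grown overnight. Transfection for 6 h in serum- and antibiotic-free medium with pGL3-3xHA reporter (100 ng/well) and pMT2-NKX2-5 (25 ng/well), Fugene 6 1:3. Compound or 0.1% DMSO vehicle for 24 h, then luciferase luminescence. Triplicate wells with Grubbs outlier removal, % of control.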

[5] = target: T1, GATA4/NKX2-5 (Mus musculus); assay: Modulation of mouse GATA4/mouse NKX2-5 protein-protein interaction expressed in Chlorocebus aethiops COS1 cells harboring 3xHA reporter gene assessed as transcriptional synergy at 10 uM after 24 hrs by luciferase reporter gene assay relative to control; how it was run: as §1
[6] = test system: COS-1; assay: Induction of necrosis in Chlorocebus aethiops COS1 cells assessed as LDH release at 1 to 30 uM after 24 hrs by LDH assay relative to control; details: cos-1, 24 h
How it was run: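 COS-1 cells in DMEM with 10% FBS at 37 °C, 5% CO₂, plated 10 000/well and exposed next day to 1–30 μM for 24 h. Medium samples mixed with NAD, iodonitrotetrazolium, lactate and phenazine methosulfate in 0.2 M Tris-HCl pH 8.2, 30 min at room temperature. Stopped with acetic acid, A490 read and normalized to maximal and spontaneous release.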

[7] = target: Homeobox protein Nkx-2.5 (Mus musculus) (UniProt P42582); assay: Enhancement of mouse NKX2-5 expressed in Chlorocebus aethiops COS1 cells harboring 3xHA reporter gene assessed as protein-induced transcriptional activity at 10 uM after 24 hrs by luciferase reporter gene assay relative to control; how it was run: as §3
[8] = target: Transcription factor GATA-4 (Mus musculus) (UniProt Q08369); assay: Modulation of mouse GATA4 expressed in Chlorocebus aethiops COS1 cells harboring NP-112 reporter gene assessed as BNP promoter-driven transcriptional activity at 10 uM after 24 hrs by luciferase reporter gene assay relative to control; how it was run: as §2
[9] = target: Homeobox protein Nkx-2.5 (Mus musculus) (UniProt P42582); assay: Modulation of mouse NKX2-5 expressed in Chlorocebus aethiops COS1 cells harboring 3xHA reporter gene assessed as protein-induced transcriptional activity at 10 uM after 24 hrs by luciferase reporter gene assay relative to control; how it was run: as §3

| Structure (SMILES) | Activity [5] | Activity [6] | Activity [8] | Activity [9] | also measured |
| --- | --- | --- | --- | --- | --- |
| Cc1onc(-c2ccccc2)c1NC(=O)c1ccc(N2CCN(C)CC2)cc1 |  |  |  |  | Activity [1]: 120% |
| CC(=O)c1ccc(NC(=O)c2cc(-c3ccco3)on2)cc1 |  |  |  |  | Activity [1]: 130% |
| CCN(CC)c1ccc(NC(=O)c2csc([N+](=O)[O-])c2)cc1 | 25% | < 8% |  |  | Activity [2]: 23%; Activity [3]: 25%; Activity [4]: 26% |
| CCN(CC)c1ccc(-n2c(=O)c3c(C)onc3c3ccccc32)cc1 |  |  |  |  | Activity [7]: 110% |
| Cc1onc(-c2ccccc2)c1C(=O)Nc1ccc(C(=O)OCCCCC#N)cc1 | 90% |  | 100% |  | Activity [7]: 150% |
| Cc1onc(-c2ccccc2)c1C(=O)N(C)c1ccc(C(=O)O)cc1 |  |  |  |  | Activity [1]: 130% |
| CCC(OC)c1ccc(OCc2c(-c3ccccc3)noc2C)cc1 (racemic) | 43% | < 8% | 78% | 67% |  |
| C#CC[N+](CC)(CC)c1ccc(NC(=O)c2c(-c3ccccc3)noc2C)cc1 |  |  |  |  | Activity [7]: 120% |
| Cc1onc(-c2ccccc2)c1C(=O)Nc1ccc(C#C[Si](C)(C)C)cc1 | 69% | < 8% | 93% | 75% |  |
| CCN(CC)c1ccc(NC(=O)c2cnc(SC)n2-c2ccc(F)cc2)cc1 | 52% | < 8% |  | 65% | Activity [2]: 45% |
| CCN(CC)c1ccc(NC(=O)c2c(-c3ccc(F)cc3)noc2C)cc1 | 44% | < 8% | 79% | 47% |  |
| CCC(C)NC(=O)c1cc(-c2ccco2)on1 (configuration not stated) |  |  |  |  | Activity [1]: 140% |
| CCN(CC)c1ccc(NC(=O)c2cnoc2C2CC2)cc1 |  |  |  |  | Activity [1]: 140% |
| Cc1onc(-c2ccccc2)c1C(=O)Nc1ccc(C(=O)OCCC#N)cc1 |  |  |  |  | Activity [7]: 130% |
| CCN(c1ccc(NC(=O)c2c(C)noc2-c2snnc2C)cc1)C(C)C |  |  |  |  | Activity [3]: 19% |
| CCN(CC)c1ccc(NC(=O)c2c(-c3ccncc3)noc2C)cc1 | 61% | < 8% | 79% | 61% |  |
| CCN(CC)c1ccc(NC(=O)c2cnoc2-c2ccccc2)cc1 | 47% | < 8% | 62% | 50% |  |
| CCN(CC)c1ccc(NC(=O)c2c(-c3ccsc3)noc2C)cc1 | 66% | < 8% | 71% | 84% |  |
| CCN(CC)c1ccc(CN(C(=O)C(F)(F)F)c2c(-c3ccccc3)noc2C)cc1 | 52% | < 8% | 72% | 71% |  |
| Cc1onc(-c2ccccc2)c1C(=O)Nc1ccc2oc(-c3ccccc3)cc(=O)c2c1 | 31% | < 8% | 66% | 53% |  |
| CCN(CC)c1ccc(NC(=O)c2csc3nnsc23)cc1 |  |  |  |  | Activity [1]: 130% |
| CCN(CC)c1ccc(NC(=O)c2cn(C)cc2-c2cc(C)on2)cc1 | 110% |  | 110% |  | Activity [7]: 110% |
| CCN(CC)c1ccc(NC(=O)c2c(-c3ccccc3)nnn2CCc2ccccc2)cc1 |  | < 8% |  |  | Activity [2]: 38%; Activity [4]: 34% |
| CCN(c1ccc(NC(=O)c2c(-c3ccccc3)noc2C)cc1)C(C)C | 41% | < 8% | 75% |  | Activity [4]: 34% |
| CCN(CC)c1ccc(CNc2c(-c3ccccc3)noc2C)cc1 | 91% | < 8% | 77% | 89% |  |
| C=CCN(Cc1ccc(N(CC)CC)cc1)c1c(-c2ccccc2)noc1C | 53% | < 8% | 80% | 73% |  |
| Cc1onc(-c2ccccc2)c1COc1ccc(C(=O)O)cc1 |  |  |  |  | Activity [1]: 120% |
| CCN(CC)c1ccc(NC(=O)c2snnc2-c2ccccc2)cc1 | 41% | < 8% | 52% | 49% |  |
